The values below come from PMC3057471 (Biochemistry, 2011).

Assay [1] is described as follows: Ca^2+ association constants of chromophoric chelators. The format is binding. The settings on record: 20 °C, 20 mM Tris-HCl pH 6.8, 100 mM NaCl.
The target of assay [2] is T1, F1 TnC (Lethocerus indicus, UniProt Q868D4).
T1 sequence (Q868D4 1-158): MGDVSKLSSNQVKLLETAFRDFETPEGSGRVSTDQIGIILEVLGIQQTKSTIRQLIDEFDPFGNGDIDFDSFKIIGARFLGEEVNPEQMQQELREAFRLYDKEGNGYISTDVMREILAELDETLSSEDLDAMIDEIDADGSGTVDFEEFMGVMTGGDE
The settings on record: C lobe of F1 TnC, essentially Ca^2+ independent; cited from earlier work.

In assay [3] the target is T1, F1 TnC. The assay is described as follows: TnH peptide binding to F1 TnC by competition with melittin. Conditions: 20 °C, 20 mM Tris-HCl pH 6.8, 100 mM NaCl. Summed up:
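Competition assay: mixtures of melittin and F1 TnC were titrated with synthetic test peptides (TnH fragments; >95% HPLC, sequences MALDI-verified). Displacement was followed by melittin Trp fluorescence (excitation 280 nm, emission 290–400 nm). Conditions were 20 °C, 20 mM Tris-HCl pH 6.8, 100 mM NaCl, with 1 mM Ca2+, 5 mM Mg2+, or both.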

The next assay deals with T2, F2 TnC (Lethocerus indicus, UniProt Q868D3).
T2 sequence (Q868D3 1-158): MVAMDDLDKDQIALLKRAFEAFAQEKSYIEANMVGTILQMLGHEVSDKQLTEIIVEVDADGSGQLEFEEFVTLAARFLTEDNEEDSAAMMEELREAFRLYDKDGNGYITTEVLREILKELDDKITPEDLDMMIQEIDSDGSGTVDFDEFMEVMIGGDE
Kind of assay: TnH peptide binding to F2 TnC by competition with melittin. The settings on record: 20 °C, 20 mM Tris-HCl pH 6.8, 100 mM NaCl. In outline: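 Recombinant F2 TnC was expressed in E. coli BL21(DE3), purified on Ni-NTA, His-tag cleaved with TEV, then purified by gel filtration. Melittin (0.33 μM) plus F2 TnC (1.4 μM with 1 mM Ca2+) was titrated with synthetic test peptides (TnH fragments). Binding was read by melittin Trp fluorescence (excitation 280 nm, emission 290–400 nm) at 20 °C, pH 6.8 Tris/100 mM NaCl; Mg2+ was 5 mM.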

For assay [4], the target named is Lethocerus troponin C, F1 isoform (Lethocerus). The assay is described as follows: other fluorescence titration.
In assay [5] the target is Lethocerus troponin C, F2 isoform (Lethocerus). Kind of assay: other fluorescence titration.
Setting [6] is: 1 mM Ca^2+ and 5 mM Mg^2+, competition with melittin.
The mark [7] stands for this setting: 5 mM Mg^2+, competition with melittin.

“And” between values parts separate entries of the source, which are not always exact repeats. Equal values may be shown once. Where no end group is shown, it is not given here.

With `O=C(O)CN(CC(=O)O)c1ccc(Br)cc1OCCOc1cc(Br)ccc1N(CC(=O)O)CC(=O)O` [5,5′-dibromo BAPTA], the “Equilibrium association constant for Ca^2+ (KCa)” value in assay [1] is “(6.3 ± 0.5) × 10^5 M^−1”.
The Kd is a measure of binding affinity in units of concentration. Read a low Kd as higher affinity. On to “YDLNSQVNDLRGKFVKPTLKKVSKYENKFAKLQKK [TnH(126−159)]”, for which the “Equilibrium dissociation constant range for F1 TnC” value on F1 TnC [2] is “in the micromolar range”. Besides, the Kd at F1 TnC [3] (1 mM Ca^2+) was determined as 3700 ± 1100 nM; at F1 TnC [3] (5 mM Mg^2+) it was 9100 ± 3200 nM; on F1 TnC [3] (metal: none (0.2 mM EGTA)) it was 12200 ± 3400 nM; on F2 TnC (setting [6]), 3500 ± 800 nM; at F2 TnC (1 mM Ca^2+, competition with melittin 0.33 μM, F2 TnC 1.4 μM) it was 3100 ± 800 nM; on F2 TnC (setting [7]), 13500 ± 3500 nM.
As to “YKAKKAKKGFMTPERKKKLRLLLRKKAAEELKK [TnH(30−61)]”, on F1 TnC [2], the “Equilibrium dissociation constant range for F1 TnC” value is on record as “in the nanomolar range”. Moreover, the Kd on F1 TnC [3] (1 mM Ca^2+ and 5 mM Mg^2+) worked out at 1.3 ± 0.4 nM; on F1 TnC [3] (1 mM Ca^2+), 0.9 ± 0.2 nM; at F1 TnC [3] (5 mM Mg^2+), 2.2 ± 0.4 nM; on F1 TnC [3] (metal: none (0.2 mM EGTA)), 1.9 ± 0.6 nM; at F2 TnC (1 mM Ca^2+ (holo), competition with melittin 0.33 μM, F2 TnC 1.4 μM) it was 7.8 ± 0.15 nM; at F2 TnC (setting [6]) it was 6.7 ± 0.9 nM. This molecule showed a dissociation constant Kd on F2 TnC (setting [7]) of 38.5 ± 5.2 nM.
As for “TnH(30−61) peptide of Lethocerus troponin H”, in assay [4], the dissociation constant (Kd) is 1.3 nM and 1.9 nM and 2.2 nM.
On to “TnH(126−159) peptide of Lethocerus troponin H”, for which, in assay [4], the equilibrium dissociation constant (Kd) is 12200 nM and 3700 nM and 9100 nM.
As for `O=C(O)CN(CC(=O)O)c1ccccc1OCCOc1cc([N+](=O)[O-])ccc1N(CC(=O)O)CC(=O)O` [5-nitro BAPTA], the “Equilibrium association constant for Ca^2+ (KCa)” value in assay [1] is given as “(4.1 ± 0.3) × 10^4 M^−1”.
Take “Melittin from honey bee venom (from UniProt P01501 44-70) (peptide)”: the Kd is 840 nM and 190 nM and 770 nM in assay [5]; 41 nM and 8.3 nM and 32 nM in assay [4].
